What was measured:
Plasmodium falciparum [1] = assay: Antimalarial activity against Plasmodium falciparum 3D7 after 72 hrs by SYBR green fluorescence assay; assay type: functional, organism-based; details: 3D7, 72 h
Outline: (§1)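 P. falciparum grown in O+ erythrocytes, screened in medium without human serum plus 0.5% Albumax II. Twelve-point half-log dilutions up to 10 μM final. 0.3% parasitemia, 2.5% hematocrit; 72 h at 37 °C under low-oxygen gas. Lysis buffer with SYBR Green added, 24 h at 25 °C, fluorescence read at 485/530 nm.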

Plasmodium falciparum [2] = assay: Antimalarial activity against Plasmodium falciparum W2 after 72 hrs by SYBR green fluorescence assay; assay type: functional, organism-based; details: W2, 72 h; outline: as §1
[3] = Permeability of the compound by PAMPA; assay type: ADME
Outline: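 PAMPA in 96-well filter plates. Permeated compound quantified by UV absorbance at 260–290 nm. Reported as percentage absorbed.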

[4] = Apparent permeability across apical to basolateral side in human Caco2 cells by LC/MS analysis; assay type: ADME, cell-based; details: Caco-2
Outline: (§2)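 Caco-2 monolayers in 96-well format. Compound measured in apical and basolateral chambers by LC/MS, giving Papp in the A–B and B–A directions. Values reported in cm/s × 10⁶.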

[5] = Apparent permeability across basolateral to apical side in human Caco2 cells by LC/MS analysis; assay type: ADME, cell-based; details: Caco-2; outline: as §2
[6] = Volume of distribution in Balb/c mouse at 5 mg/kg, iv; assay type: ADME, organism-based; set-up: dose 5 mg/kg, route intravenous; details: in vivo
Outline: (§3)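 Male Balb/c mice (n = 3 per group). Compound as a 2.5 mg/mL solution in PEG300/D5W 3:1, filtered. Given by lateral tail vein at 5 mg/kg (2 mL/kg) or orally at 20 mg/kg (8 mL/kg). Six serial 50 μL retro-orbital blood samples to 24 h, heparinized plasma. Plasma extracted with acetonitrile:methanol 3:1 with internal standard, LC-MS/MS. Noncompartmental analysis; F = AUCpo×dose_iv/AUCiv×dose_po.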

[7] = Clearance in Balb/c mouse plasma at 5 mg/kg, iv; assay type: ADME, organism-based; set-up: dose 5 mg/kg, route intravenous; outline: as §3
[8] = Half life in Balb/c mouse at 5 mg/kg, iv; assay type: ADME, organism-based; set-up: dose 5 mg/kg, route intravenous; details: in vivo; outline: as §3
Mus musculus [9] = assay: AUC (0 to 24 hrs) in Balb/c mouse at 5 mg/kg, iv; assay type: ADME, organism-based, Plasma; set-up: time < 24 hr, dose 5 mg/kg, route intravenous; details: in vivo; outline: as §3
[10] = Cmax in Balb/c mouse at 20 mg/kg, po; assay type: ADME, organism-based; set-up: dose 20 mg/kg, route oral; details: in vivo; outline: as §3
[11] = Tmax in Balb/c mouse at 20 mg/kg, po; assay type: ADME, organism-based; set-up: dose 20 mg/kg, route oral; details: in vivo; outline: as §3
[12] = Half life in Balb/c mouse at 20 mg/kg, po; assay type: ADME, organism-based; set-up: dose 20 mg/kg, route oral; details: in vivo; outline: as §3
Mus musculus [13] = assay: AUC (0 to 24 hrs) in Balb/c mouse at 20 mg/kg, po; assay type: ADME, organism-based, Plasma; set-up: time < 24 hr, dose 20 mg/kg, route oral; details: in vivo; outline: as §3
Mus musculus [14] = assay: Oral bioavailability in Balb/c mouse at 20 mg/kg; assay type: ADME, organism-based; details: in vivo; outline: as §3
Plasmodium berghei [15] = assay: Antimalarial activity against Plasmodium berghei ANKA expressing GFP infected in NMRI mouse assessed as increase of mouse survival at 30 mg/kg, po administered 24 hrs post infection (reference value: 6 to 7 days); assay type: functional
Plasmodium berghei [16] = assay: Antimalarial activity against Plasmodium berghei ANKA expressing GFP infected in NMRI mouse assessed as increase of mouse survival at 100 mg/kg, po administered 24 hrs post infection (reference value: 6 to 7 days); assay type: functional
Rattus norvegicus [17] = assay: (§4) Cmax in Wistar rat at 10 mg/kg, po; assay type: ADME, organism-based; set-up: dose 10 mg/kg, route oral; details: in vivo, BLD = below limit of detection
Outline: (§5)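 Rat snapshot PK: two Wistar rats dosed orally at 10 mg/kg, formulated at 2.5 mg/mL in 75% PEG300/25% D5W. Blood (100 μL) taken at 0.5, 1, 3 and 5 h post dose. Plasma pooled by sampling time, then analysed by LC-MS/MS.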

[18] = Metabolic stability in mouse liver microsomes assessed as hepatic extraction ratio by LC/MS/MS analysis; assay type: ADME, Microsome
Outline: (§6)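 Liver microsomes (human, mouse, rat). Compound depletion followed by LC/MS/MS. Loss of parent used to derive in vitro half-life and hepatic extraction ratio.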

[19] = Metabolic stability in mouse liver microsomes assessed as hepatic extraction ratio by LC/MS/MS analysis in presence of CYP; assay type: ADME, Microsome; outline: as §6
[20] = Metabolic stability in rat liver microsomes assessed as hepatic extraction ratio by LC/MS/MS analysis in presence of CYP; assay type: ADME, Microsome; outline: as §6
[21] = Metabolic stability in human liver microsomes assessed as hepatic extraction ratio by LC/MS/MS analysis in presence of CYP; assay type: ADME, Microsome; outline: as §6
Plasmodium berghei [22] = assay: Antimalarial activity against Plasmodium berghei ANKA expressing GFP infected in NMRI mouse assessed as reduction of parasite level in blood at 30 mg/kg, po administered 24 hrs post infection measured after 72 hrs post infection by flow cytometry; assay type: functional; set-up: scale not given: the % may be the effect or the level left
Outline: (§7)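 Female NMRI mice (20–22 g, n=3) are infected i.v. with 2×10^7 P. berghei GFP ANKA-infected erythrocytes. Oral compound in 75% PEG300/25% D5W is given at 10 mL/kg, once at 24 h or daily at 24/48/72 h post-infection. Parasitemia is read by flow cytometry at 72 h (single dose) or 96 h (triple dose). Activity is % reduction of mean parasitemia versus untreated controls.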

Plasmodium berghei [23] = assay: Antimalarial activity against Plasmodium berghei ANKA expressing GFP infected in NMRI mouse assessed as increase of mouse survival at 30 mg/kg, po administered 24 hrs post infection qd for 3 days (reference value: 6 to 7 days); assay type: functional
[24] = AUC (0 to 5 hrs) in Wistar rat at 10 mg/kg, po; assay type: ADME, organism-based; set-up: dose 10 mg/kg, route oral; details: plasma
[25] = as §4; assay type: ADME, organism-based; set-up: dose 10 mg/kg, route oral; details: Wistar, in vivo; outline: as §5
Rattus norvegicus [26] = assay: Dose normalized AUC (0 to 5 hrs) in Wistar rat at 10 mg/kg, po; assay type: ADME, organism-based; set-up: dose 10 mg/kg, route oral; details: in vivo; outline: as §5
Plasmodium berghei [27] = assay: Antimalarial activity against Plasmodium berghei ANKA expressing GFP infected in NMRI mouse assessed as reduction of parasite level in blood at 30 mg/kg, po administered 24 hrs post infection qd for 3 days measured after 96 hrs post infection by flow cytometry; assay type: functional; set-up: scale not given: the % may be the effect or the level left; outline: as §7
Plasmodium berghei [28] = assay: Antimalarial activity against Plasmodium berghei ANKA expressing GFP infected in NMRI mouse assessed as reduction of parasite level in blood at 100 mg/kg, po administered 24 hrs post infection measured after 72 hrs post infection by flow cytometry; assay type: functional; set-up: scale not given: the % may be the effect or the level left; outline: as §7

EC50 (Plasmodium falciparum [1])	EC50 (Plasmodium falciparum [2])	permeability [3]	Papp A→B [4]	Papp B→A [5]	hepatic extraction ratio [18]	hepatic extraction ratio [19]	hepatic extraction ratio [20]	hepatic extraction ratio [21]	Structure (SMILES)	Survival (Plasmodium berghei [15])	Survival (Plasmodium berghei [16])	other results
10 nM	9 nM	99.5%	1.2 ×10⁻⁶ cm/s	0.97 ×10⁻⁶ cm/s	–	–	–	–	CC(C)(N)C(=O)N1CCn2c(nc(-c3ccc(F)cc3)c2Nc2ccc(F)cc2)C1(C)C	–	–	–
13 nM	7 nM	–	–	–	–	–	–	–	CC(C)(N)C(=O)N1CCn2c(nc(-c3ccc(F)cc3)c2Nc2ccc(F)c(F)c2)C1(C)C	–	–	–
138 nM	136 nM	–	–	–	0.72	0.72	–	–	Cc1ccc(Nc2c(-c3ccc(F)cc3)nc3n2CC(=O)NC3(C)C)cc1	–	–	–
13 nM	13 nM	99.9%	15.6 ×10⁻⁶ cm/s	6.96 ×10⁻⁶ cm/s	0.77	0.87	0.93	0.88	Cc1ccc(Nc2c(-c3ccc(F)cc3)nc3n2CCNC3(C)C)cc1	–	–	–

Second part, the molecule before the results:

Structure (SMILES)	EC50 (Plasmodium falciparum [1])	EC50 (Plasmodium falciparum [2])	permeability [3]	Papp A→B [4]	Papp B→A [5]	hepatic extraction ratio [18]	hepatic extraction ratio [19]	hepatic extraction ratio [20]	hepatic extraction ratio [21]	Survival (Plasmodium berghei [15])	Survival (Plasmodium berghei [16])	other results
CC1(C)Cn2c(nc(-c3ccc(F)cc3)c2Nc2ccc(F)cc2)CN1C(=O)CN	82 nM	111 nM	–	–	–	–	–	–	–	–	–	–
CC1(C)CN(C(=O)CN)Cc2nc(-c3ccc(F)cc3)c(Nc3ccc(F)cc3)n21	80 nM	76 nM	–	–	–	–	–	–	–	–	–	–
Cc1ccc(Nc2c(-c3ccc(F)cc3)nc3n2CCN(C(=O)C(C)(C)N)C3(C)C)cc1	2 nM	4 nM	99.5%	3.5 ×10⁻⁶ cm/s	2.37 ×10⁻⁶ cm/s	–	–	–	–	15.3 days	16.7 days	Vd [6]: 7.5 L/kg; clearance [7]: 36.1 mL/min/kg; half-life [8]: 18 h; AUC (Mus musculus [9]): 7.607 µM·h; Cmax [10]: 1640 nM; Tmax [11]: 1 h; half-life [12]: 14.5 h; AUC (Mus musculus [13]): 32.409 µM·h; F (Mus musculus [14]): 107%; Cmax (Rattus norvegicus [17]): BLD
Cc1ccc(Nc2c(-c3ccc(F)cc3)nc3n2CCNC3)cc1	161 nM	178 nM	99.5%	8.2 ×10⁻⁶ cm/s	2.36 ×10⁻⁶ cm/s	0.8	0.87	0.96	0.79	–	–	–
Cc1ccc(Nc2c(-c3ccc(F)cc3)nc3n2CC(=O)NC3)cc1	1080 nM	1170 nM	80.9%	15 ×10⁻⁶ cm/s	14.4 ×10⁻⁶ cm/s	0.7	0.66	0.95	0.44	–	–	–
CC1(C)NCCn2c1nc(-c1ccc(F)cc1)c2Nc1ccc(F)cc1	5 nM	5 nM	99.9%	–	–	0.8	0.8	0.92	0.92	7 days	9.7 days	Vd [6]: 1.2 L/kg; clearance [7]: 25.9 mL/min/kg; half-life [8]: 0.8 h; AUC (Mus musculus [9]): 9.09 µM·h; Cmax [10]: 6400 nM; Tmax [11]: 1 h; half-life [12]: 2.95 h; AUC (Mus musculus [13]): 19.447 µM·h; F (Mus musculus [14]): 53%; Activity (Plasmodium berghei [22]): 90%; Survival (Plasmodium berghei [23]): 12 days; AUC(0-t) at 4 h [24]: 0.423 µM·h; Cmax [25]: 202 nM; AUC/dose (Rattus norvegicus [26]): 0.9 min.ug/ml/(mg/kg)
C[C@H]1[C@H](OC(=O)CCC(=O)O)O[C@@H]2O[C@@]3(C)CC[C@H]4[C@H](C)CC[C@@H]1[C@@]24OO3 [ARTESUNATE]	–	–	–	–	–	–	–	–	–	5.8 days	7 days	Activity (Plasmodium berghei [22]): 95.6%; Activity (Plasmodium berghei [27]): 99%; Survival (Plasmodium berghei [23]): 12.2 days
CCN(CC)CCCC(C)Nc1ccnc2cc(Cl)ccc12 (stereo not drawn) [CHLOROQUINE]	–	–	–	–	–	–	–	–	–	9 days	12.5 days	Activity (Plasmodium berghei [22]): 99.5%; Activity (Plasmodium berghei [28]): 99.6%; Activity (Plasmodium berghei [27]): 99.8%; Survival (Plasmodium berghei [23]): 13.6 days

Reference: ChEMBL document CHEMBL2057141, “Imidazolopiperazines: lead optimization of the second-generation antimalarial agents” (J Med Chem, 2012)
